{
  "source": "the RNAGym collection of RNA variant scans (doi:10.1101/gad.245936.114)",
  "parents": {"B1": {"name": "tRNA (parent)", "chain": "CUCUCGGUAGCCAAGUUGGUUUAAGGCGCAAGACUUUAAUUUAUCACUACGAAAUCUUGAGAUCGGGCGUUCGACUCGCCCCCGGGAGAUUUUUUCCUCGAGCAA"}},
  "note": "Variants at the floor of the assay were thinned out.",
  "data": [
    {"variants_of": "B1", "test": "nonsense suppression (GFP-seq) (ratio to wild type); higher = more function; SUP4oc tRNA, yeast GFP reporter sort-seq", "in_short": "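To measure nonsense suppression, tRNA variants from a library carrying ~3% random mutations were integrated into the yeast genome alongside RFP and a GFP ochre reporter under galactose control. Growth took place in raffinose/galactose medium supplemented with 80 mg/L adenine, followed by sorting into GFP/RFP bins and Illumina sequencing of each bin (phred ≥30). For each variant with ≥100 reads and ≥30 cells, the bin median GFP/RFP values were weighted by its estimated cell share per bin and referenced to the unmutated parent tRNA.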", "values": [
      {"variant": "CUCUCGGUAGCCAAGUUGGUUUAAGGCGCAAGACUUUAAUUUAUCACUACGAAAUCUUGAGAUCGGGCGUUCGACUCGCCCCCGGUUGAUUUUUUCCUCGAGCAA", "nonsense suppression": "≤ 0.026"},
      {"variant": "CUCUCGGUAGCCAAGUUGGUUUAAGGCGCAAGACUUUAAUUUAUCACUACGAAAUCUUGAGAUCGGGCGUUCGACUCGCCCCCGGGAUGUUUUUUCCUCGAGCAA", "nonsense suppression": "≤ 0.026"},
      {"variant": "CUCUCGGUAGCCAAGUUGGUUUAAGGCGCAAGACUUUAAUUUAUCACUACGAAAUCUUGAGAUCGGGCGUUCGACUCGCCCCCGGGAUCUUUUUUCCUCGAGCAA", "nonsense suppression": "≤ 0.026"},
      {"variant": "CUCUCGGUAGCCAAGUUGGUUUAAGGCGCAAGACUUUAAUUUAUCACUACGAAAUCUUGAGAUCGGGCGUUCGACUCGCCCCCGGGGGAUUUUUUCCUCGAGCAA", "nonsense suppression": 1.16},
      {"variant": "CUCUCGGUAGCCAAGUUGGUUUAAGGCGCAAGACUUUAAUUUAUCACUACGAAAUCUUGAGAUCGGGCGUUCGACUCGCCCCCGGGACAUUUUUUCCUCGAGCAA", "nonsense suppression": 0.028},
      {"variant": "CUCUCGGUAGCCAAGUUGGUUUAAGGCGCAAGACUUUAAUUUAUCACUACGAAAUCUUGAGAUCGGGCGUUCGACUCGCCCCCGGUAGAUUUUUUCCUCGAGCAA", "nonsense suppression": "≤ 0.026"}
    ]}
  ]
}
